Consider five molecules from ChEMBL document CHEMBL6177921, “Enhancing the antimycobacterial efficacy of pyridine-4-carbohydrazide: linkage to additional antimicrobial agents via oxocarboxylic acids” (RSC Med Chem, 2025).

Values after ≈ are worked out from the molar mass of the structure shown.

Usually MIC stands for the lowest concentration found to suppress growth.

The nature of data set [1]: Hemolytic activity in human Red blood cells assessed as hemolysis rate incubated for 1 hr by absorbance based spectrophotometric analysis relative to control. It counts as toxicity, cell-based, Erythrocyte. The following applies: read-out: Activity. Summed up:
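Human erythrocyte suspension mixed 1:1 with compound in Hartmann's solution at final 125 μM, final DMSO 1.0% (v/v), 37 °C for 1 h. After centrifugation, released haemoglobin in the supernatant was read at 405 nm. Negative control was hRBCs with 1.0% DMSO; positive control was hRBCs sonicated for 1 min.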

In data set [2] the test system is Mycobacterium tuberculosis. As to the kind of experiment: Antimycobacterial activity against multidrug sensitive Mycobacterium tuberculosis H37Rv CNCTC 331/88 assessed as bacterial growth inhibition incubated for 14 days by two-fold serial dilution method. The data set is classed as functional. The following applies: H37Rv CNCTC 331/88, 336 h, time 14 day.
For data set [3], the system named is Mycobacterium tuberculosis. As to the kind of experiment: Antimycobacterial activity against Mycobacterium tuberculosis H37Rv CNCTC 331/88 assessed as bacterial growth inhibition incubated for 21 days by two fold serial dilution method. It counts as functional. Conditions: H37Rv CNCTC 331/88, 504 h, time 21 day.
The test system of data set [4] is Mycobacterium avium. As to the kind of experiment: Antimycobacterial activity against INH/RIF/rifabutin/OFX/EMB resistant Mycobacterium avium CNCTC 330/88 assessed as bacterial growth inhibition incubated for 14 days by two-fold serial dilution method. It counts as functional. The following applies: CNCTC 330/88, 336 h, time 14 day. Summed up: (§1)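 M. avium CNCTC 330/88 (stock suspension dilution 10−5) grown in Šula's semisynthetic liquid medium; two-fold serial dilutions 1000 to 1 μM from DMSO stocks (final DMSO 1.0% v/v); final load 1.5 × 10^5 CFU mL−1; MIC read visually as lowest concentration giving complete growth inhibition after 14 and 21 days.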

Data set [5] has as its system Mycobacterium avium. As to the kind of experiment: Antimycobacterial activity against INH/RIF/rifabutin/OFX/EMB resistant Mycobacterium avium CNCTC 330/88 assessed as bacterial growth inhibition incubated for 21 days by two-fold serial dilution method. Conditions: CNCTC 330/88, 504 h, time 21 day. It counts as functional. In outline: as §1
In data set [6] the test system is Mycobacterium kansasii. In words: Antimycobacterial activity against INH/RIF/rifabutin/OFX/EMB Mycobacterium kansasii CNCTC 6509/96 clinical isolate assessed as bacterial growth inhibition incubated for 7 days by two-fold serial dilution method. It counts as functional. The following applies: CNCTC 6509/96, 168 h, time 7 day. In outline:
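Šula's liquid semisynthetic medium; M. kansasii clinical isolate 6509/96 used at stock dilution 10−4, final ~1.5 × 10^5 CFU mL−1. Two-fold dilutions ran 1000–1 μM with final DMSO 1.0% (v/v). MIC was read visually as complete growth inhibition after 7, 14 and 21 days.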

The subject of data set [7] is Mycobacterium kansasii. In words: Antimycobacterial activity against multi-drug resistant Mycobacterium kansasii CNCTC 6509/96 clinical isolate assessed as bacterial growth inhibition incubated for 14 days by two-fold serial dilution method. It counts as functional. The following applies: CNCTC 6509/96, 336 h, time 14 day. In outline:
(§2)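 M. kansasii clinical isolate 6509/96 (stock dilution 10−4) in Šula's semisynthetic liquid medium; two-fold serial dilutions 1000 to 1 μM, DMSO final 1.0% v/v; final load 1.5 × 10^5 CFU mL−1; MIC read visually as complete growth inhibition at 7, 14 and 21 days.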

Data set [8] concerns Mycobacterium kansasii. As to the kind of experiment: Antimycobacterial activity against multi-drug resistant Mycobacterium kansasii clinical isolate CNCTC 6509/96 assessed as bacterial growth inhibition incubated for 21 days by two-fold serial dilution method. The data set is classed as functional. Conditions: CNCTC 6509/96, 504 h, time 21 day. Summed up: as §2
Data set [9] concerns Candida albicans. As to the kind of experiment: Antifungal activity against Candida albicans ATCC 24443 measured after 24 to 48 hrs by microdilution broth method. It counts as functional. Conditions: time 24-48 hrs. Summed up:
(§3)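 Yeast broth microdilution per EUCAST, slightly modified. Medium was RPMI-1640 with 2% glucose, MOPS-buffered to pH 7.0. Compounds were tested at 0.98–500 μM with final DMSO ≤1.0% (v/v). Inoculum came from 18–24 h cultures, final ~1–5 × 10^5 CFU mL−1. Plates were incubated statically, dark and humidified, at 35 ± 2 °C. MIC was read visually at 24 and 48 h (no visible growth).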
In general terms: Broth dilution looks for growth in wells or tubes with falling amounts of substance.

Data set [10] relates to Candida albicans. As to the kind of experiment: Antifungal activity against Candida albicans CCM 8320 measured after 24 to 48 hrs by microdilution broth method. The data set is classed as functional. Conditions: time 24-48 hrs. Summed up:
as §3

Data set [11] relates to Pichia kudriavzevii. As to the kind of experiment: Antifungal activity against Candida krusei ATCC 6258 measured after 24 to 48 hrs by microdilution broth method. It counts as functional. The following applies: time 24-48 hrs. Summed up:
as §3

In data set [12] the test system is Pichia kudriavzevii. In words: Antifungal activity against Candida krusei CCM 8271 measured after 24 to 48 hrs by microdilution broth method. It counts as functional. Conditions: time 24-48 hrs. Summed up:
as §3

Data set [13] concerns Candida parapsilosis. In words: Antifungal activity against Candida parapsilosis ATCC 22019 measured after 24 to 48 hrs by microdilution broth method. The data set is classed as functional. Conditions: Lodderomyces parapsilosis, time 24-48 hrs. In outline: as §3
Data set [14] relates to Candida parapsilosis. In words: Antifungal activity against Candida parapsilosis CCM 8260 measured after 24 to 48 hrs by microdilution broth method. The data set is classed as functional. Conditions: Lodderomyces parapsilosis, time 24-48 hrs. In outline:
as §3

Data set [15] deals with Candida tropicalis. As to the kind of experiment: Antifungal activity against Candida tropicalis ATCC 750 measured after 24 to 48 hrs by microdilution broth method. It counts as functional. Conditions: time 24-48 hrs. In outline: as §3
Data set [16] has as its system Candida tropicalis. In words: Antifungal activity against Candida tropicalis CCM 8264 measured after 24 to 48 hrs by microdilution broth method. It counts as functional. The following applies: time 24-48 hrs. In outline:
as §3

The test system of another data set is Aspergillus fumigatus. In words: Antifungal activity against Aspergillus fumigatus ATCC 204305 measured after 24 to 48 hrs by microdilution broth method. It counts as functional. Conditions: time 24-48 hrs. In outline: (§4)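 Filamentous fungi tested by broth microdilution per EUCAST with minor changes. Compounds were tested at 0.98–500 μM with final DMSO ≤1.0% (v/v). Plates were incubated statically, dark and humidified, at 35 ± 2 °C for 24 and 48 h. MIC was the lowest concentration showing no visible growth.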

The next data set relates to Aspergillus flavus. As to the kind of experiment: Antifungal activity against Aspergillus flavus CCM 8363 measured after 24 to 48 hrs by microdilution broth method. The data set is classed as functional. The following applies: time 24-48 hrs. Summed up: as §4
The test system of the next data set is Lichtheimia corymbifera. In words: Antifungal activity against Lichtheimia corymbifera CCM 8077 measured after 24 to 48 hrs by microdilution broth method. The data set is classed as functional. The following applies: time 24-48 hrs. In outline:
as §4

Data set [17] relates to Trichophyton interdigitale. As to the kind of experiment: Antifungal activity against Trichophyton interdigitale ATCC 9533 measured after 24 to 48 hrs by microdilution broth method. It counts as functional. Conditions: time 24-48 hrs.
The test system of data set [18] is Trichophyton interdigitale. In words: Antifungal activity against Trichophyton interdigitale CCM 8377 measured after 24 to 48 hrs by microdilution broth method. It counts as functional. The following applies: time 24-48 hrs.

Turning to `CC[C@@H](CO)NCCN[C@@H](CC)CO` [ETHAMBUTOL], in data set [1], the hemolysis at 1 h is 0.01%.

For the molecule `C/C(=N\NC(=O)c1ccncc1)C(=O)Nc1ccc(S(=O)(=O)Nc2nccs2)cc1`, the MIC was 1 µM (≈ 0.444 µg/mL) in data set [2]; 1 µM (≈ 0.444 µg/mL) in data set [3]; ≥ 1000 µM in the data set on Mycobacterium avium [4]; ≥ 1000 µM in the data set with Mycobacterium avium [5]; 16 µM (≈ 7.11 µg/mL) in the data set with Mycobacterium kansasii [6]; 16 µM (≈ 7.11 µg/mL) in the data set with Mycobacterium kansasii [7]. The MIC with Mycobacterium kansasii [8] is 16 µM (≈ 7.11 µg/mL); against Candida albicans [9] it was > 500 µM; against Candida albicans [10], > 500 µM; in the data set on Pichia kudriavzevii [11], > 500 µM; with Pichia kudriavzevii [12] it was > 500 µM; in the data set with Candida parapsilosis [13], > 500 µM. Further, the minimum inhibitory concentration (MIC) against Candida parapsilosis [14], against Candida tropicalis [15], against Candida tropicalis [16], in the data set on Aspergillus fumigatus, against Aspergillus flavus and against Lichtheimia corymbifera was > 500 µM throughout. The MIC in data set [17] and in data set [18] was > 500 µM throughout.

Turning to `C/C(=N\NC(=O)c1ccncc1)C(=O)Nc1ccc(Oc2ccc(Cl)cc2)c(Cl)c1`, the minimal inhibitory concentration (MIC) amounted to 0.5 µM (≈ 0.222 µg/mL) in [2]; 0.5 µM (≈ 0.222 µg/mL) in [3]; 500 µM (≈ 222 µg/mL) in the data set on Mycobacterium avium [4]; 500 µM (≈ 222 µg/mL) in the data set with Mycobacterium avium [5]; 32 µM (≈ 14.2 µg/mL) in the data set with Mycobacterium kansasii [6]; 64 µM (≈ 28.4 µg/mL) in the data set with Mycobacterium kansasii [7]. Moreover, the minimal inhibitory concentration (MIC) was 64 µM (≈ 28.4 µg/mL) with Mycobacterium kansasii [8]; > 500 µM against Candida albicans [9]; > 500 µM against Candida albicans [10]; > 500 µM in the data set with Pichia kudriavzevii [11]; > 500 µM in the data set with Pichia kudriavzevii [12]; > 500 µM against Candida parapsilosis [13]. Further, the MIC with Candida parapsilosis [14], against Candida tropicalis [15], against Candida tropicalis [16], in the data set on Aspergillus fumigatus, in the data set with Aspergillus flavus and against Lichtheimia corymbifera was > 500 µM each time. In addition, the MIC in data set [17] and in data set [18] was > 500 µM in each case.

`NC(=O)c1cnccn1` [PYRAZINAMIDE]: the hemolysis at 1 h in [1] was determined as 0.01%.

Regarding `C/C(=N\NC(=O)c1ccncc1)C(=O)Nc1ccc(S(N)(=O)=O)cc1`, the minimal inhibitory concentration (MIC) is 2 µM (≈ 0.723 µg/mL) in data set [2]; 2 µM (≈ 0.723 µg/mL) in data set [3]; ≥ 1000 µM in the data set on Mycobacterium avium [4]; ≥ 1000 µM in the data set with Mycobacterium avium [5]; 32 µM (≈ 11.6 µg/mL) with Mycobacterium kansasii [6]; 64 µM (≈ 23.1 µg/mL) with Mycobacterium kansasii [7]. Besides, the MIC is 64 µM (≈ 23.1 µg/mL) with Mycobacterium kansasii [8]; > 500 µM in the data set with Candida albicans [9]; > 500 µM in the data set with Candida albicans [10]; > 500 µM in the data set on Pichia kudriavzevii [11]; > 500 µM in the data set with Pichia kudriavzevii [12]; > 500 µM with Candida parapsilosis [13]. The minimum inhibitory concentration (MIC) against Candida parapsilosis [14], in the data set on Candida tropicalis [15], in the data set on Candida tropicalis [16], in the data set with Aspergillus fumigatus, with Aspergillus flavus and with Lichtheimia corymbifera was > 500 µM in each case. Also, the MIC in data set [17] and in data set [18] was > 500 µM in each case.
